Experiments:
[1] = test system: recombinant HIV–1 (NL4.3–Ren); assay type: cell-based; conditions: Human immunodeficiency virus 1, MT2, 48 h, read-out: IC50 μM HIV (CI95%; R2), isolated compounds, MT–2 cells, wild type HIV NL4.3–Ren
Method in brief: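 MT-2 cells (RPMI-1640, 10% FBS, 2 mM L-glutamine, penicillin/streptomycin; 37 °C, 5% CO2) were infected with NL4.3-Ren supernatant (100.000 RLUs or 20 ng p24 per well) alongside serial dilutions of test compound (10 mM DMSO stock). Enfuvirtide served as control. After 48 h, lysates were read for Renilla-luciferase RLUs against vehicle-matched untreated cells (100%). IC50 came from non-linear regression.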

MT–2 cells = test: Cell viability in mock–infected MT–2 cells; assay type: cell-based; conditions: MT–2 cells
Method in brief: (§1)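 Test compound (from 10 mg/mL or 10 mM DMSO stocks) was added at graded concentrations to mock-infected MT-2 cells, run in parallel with the 48 h antiviral assay. Cells were grown in RPMI-1640 with 10% FBS, 2 mM L-glutamine and penicillin/streptomycin at 37 °C, 5% CO2. Viability was read by CellTiter Glo as % of the DMSO-matched control. CC50 came from non-linear regression.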

[2] = Cell viability in mock–infected MT–2 cells; assay type: cell-based; conditions: human, mock-infected MT-2 cells
Method in brief: as §1

[3] = test system: HIV transcription (pNL4.3–Luc); test: HIV transcription assay: MT–2 cells transfected with pNL4.3–Luc; assay type: cell-based, HIV–1
Method in brief: (§2)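 MT-2 cells were electroporated at 260 V in serum-free RPMI with a luciferase reporter: pNL4.3-Luc (whole HIV-1 genome), 3-enh-κB-ConA-luc (three κB copies), or Sp1-Luc (two Sp1 sites). Cells were seeded in complete RPMI with serial dilutions or one selected concentration of test compound at 37 °C for 48 h. PMA 100 nM was the reference. RLUs were expressed as % of DMSO control, with Bonferroni-corrected one-way ANOVA.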

[4] = test system: VSV pseudotyped HIV (VSV–HIV); test: microbe, parasite or virus in culture; assay type: cell-based, HIV–1; conditions: for IC50: Vesicular stomatitis virus, MT2, 48 h, read-out: IC50 μM VSV–HIV (CI95%; R2); for Effect on viral entry: comparison of HIV IC50 and VSV–HIV IC50 in MT–2 cells
NF–κB = NF–κB activity: MT–2 cells transfected with NF–κB–Luc plasmid; assay type: cell-based
Method in brief: as §2

Sp1 = Sp1 activity: MT–2 cells transfected with Sp1–Luc plasmid; assay type: cell-based; conditions: 48 h
Method in brief: as §2

THP–1 cells = test: Glutathione determination; assay type: cell-based; conditions: maximum redox index reached, maximum 1 (all glutathione reduced)
Method in brief: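 THP-1 cells were treated with serial dilutions of test compound, with resveratrol as reference. Cells were lysed in 0.1 M sodium phosphate/0.005 M EDTA, pH 8, plus 60% HClO4 (10 μL/mL), then spun at 6000g for 10 min at 4 °C. GSH and GSSG were measured by OPT fluorescence (ex 350/em 420 nm) against a GSH standard curve. Redox index = GSH/(GSH+GSSG), maximum 1. EC50 and Emax came from non-linear dose-response fits.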

[5] = fixed concentration 20 μM, pNL4.3–Luc, 48 h
[6] = fixed concentration 20 μM, NF–κB–Luc, 48 h

SMILES | IC50 [1] [µM] | Toxicity at 100 μM (MT–2 cells; 100 μM) | CC50 at 48 h [2] [µM] | Effect on HIV transcription ([3]; one selected active concentration (not given), compared with damsin) | IC50 [4] [µM] | Effect on viral entry [4] | Effect on NF–κB activity (NF–κB; one selected active concentration (not given)) | Concentrations toxic to MT–2 cells (MT–2 cells) | Effect on Sp1 activity (Sp1; 4 μM, vs untreated control) | Effect on HIV transcription ([3]; 4 μM, pNL4.3–Luc, 48 h, vs untreated control) | Effect on NF–κB activity (NF–κB; 4 μM, NF–κB–Luc, 48 h, vs untreated control) | Emax (CI95%) (THP–1 cells) | Effect on Sp1 activity (Sp1; fixed concentration 20 μM) | Effect on HIV transcription [3, 5] | Effect on NF–κB activity (NF–κB; [6])
C[C@]12CCC(=O)C=C1C=C[C@@H]1[C@@H]2CC[C@@]2(C)[C@H]1CC[C@@]21CCC(=O)O1 [Canrenone, canrenone] | 18.9 | slight toxicity | ~100 | slightly less active | 14.2 | viral entry is not their target | more powerful activity as a NF–κB inhibitor than as a Sp1 inhibitor | – | – | – | – | – | – | – | –
C=C1C(=O)O[C@@H]2[C@H]1CC[C@H](C)[C@@H]1CCC(=O)[C@@]21C [Damsin, damsin] | 0.84 | – | 20 to 100 | – | 0.83 | viral entry is not their target | – | higher than 20 μM | completely inhibits | completely inhibits | completely inhibits | – | – | – | –
Oc1ccc(/C=C/c2cc(O)cc(O)c2)cc1 [Resveratrol, resveratrol, reference compound] | – | – | – | – | – | – | – | – | – | – | – | 0.94 (0.92–0.96) | – | – | –
COc1ccc(-c2cc(=O)c3cc(OC)ccc3o2)c(OC)c1 [Trimethoxyflavone, 6,2′,4′–trimethoxyflavone] | 28.4 | – | > 100 | – | 35.6 | ruling out an effect on viral entry | – | – | – | – | – | 0.74 (0.47–1.00) | almost complete inhibition | almost complete inhibition | almost complete inhibition
COc1c(OC)c(O)c2c(=O)cc(-c3ccc(O)cc3)oc2c1OC [Xanthomicrol, xanthomicrol] | 17.4 | – | > 100 | – | 34.4 | HIV–1 entry is impaired | – | – | – | – | – | 0.93 (0.81–1.04) | no effect on Sp1 | active as HIV transcriptional inhibitor | weak inhibition of NF–κB

— article PMC7397943 (Journal of Ethnopharmacology, 2020)
